The source of these data is ChEMBL document CHEMBL1139658, “Synthesis and screening of bicyclic carbohydrate-based compounds: a novel type of antivirals” (Bioorg Med Chem Lett, 2006).

Test [1] has as its system Cytomegalovirus. Kind of test: Antiviral activity against Cytomegalovirus AD-169 in human embryonic lung cells. The format is functional, organism-based. Particulars: Human betaherpesvirus 5, AD-169, lung. The procedure, abridged:
(§1)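 HEL cell monolayers infected at 20 PFU per well, adsorbed 2 h at 37 °C. Medium with serial compound dilutions then added. Giemsa stain on day 7 and plaques counted under the microscope. IC50 is the concentration giving 50% inhibition of virus-induced plaque formation. Minimum cytotoxic concentration scored on day 7 as the lowest concentration causing visible change to the confluent cells.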

Another test has as its system HEL. Kind of test: Cytotoxicity against human embryonic lung cells. In kind it is functional. The procedure, abridged:
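Two HEL cell toxicity read-outs. Cell growth (CC50): growing HEL cells in 96-well plates were given serial compound concentrations for 3 days, then trypsinized and counted with a Coulter counter; CC50 is the concentration cutting cell growth by 50%. Morphology (MCC): on confluent monolayers during the antiviral assay, this is the lowest concentration with microscopically visible toxicity at day 7.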

Test [2] relates to Cytomegalovirus. The experiment in a line: Antiviral activity against Cytomegalovirus Davies in human embryonic lung cells. In kind it is functional, organism-based. The settings on record: Human betaherpesvirus 5, Davies. The procedure, abridged: as §1

≈ marks a conversion by molar mass, not a printed value.

In the case of `CCCCCO[C@@H]1[C@@H](OCCCCC)[C@H](c2ccccc2)O[C@@H]2CO[C@@H](c3ccccc3)O[C@@H]12`, the IC50 (commonly the concentration at which inhibition is half-maximal) in the test on Cytomegalovirus [1] is over 3.2 µg/mL. For the same compound, in the test with HEL, the CC50 (as a rule, the concentration giving 50% cytotoxicity) came out at 182 µg/mL (≈ 388 µM) and the MCC turned out to be 16 µg/mL. It took 2.4 µg/mL (≈ 5.12 µM) to reach half-maximal inhibition in the test on Cytomegalovirus [2] (IC50).

In the case of `CO[C@@H]1[C@@H](OC)[C@H](c2ccccc2)O[C@@H]2CO[C@@H](c3ccc(C(F)(F)F)cc3)O[C@@H]12`, the figures for the IC50 in the test with Cytomegalovirus [1] and in the test on Cytomegalovirus [2] were 1.5 µg/mL (≈ 3.53 µM) and 3.1 µg/mL (≈ 7.3 µM), respectively. The same compound gave a CC50 in the test on HEL of over 50 µg/mL. Moreover, the MCC in the test with HEL was at least 16 µg/mL.

As for `CO[C@@H]1[C@@H](OC)[C@H](c2ccccc2)O[C@@H]2CO[C@@H](c3ccc(Cl)cc3)O[C@@H]12`, the results for the IC50 with Cytomegalovirus [1] and in the test on Cytomegalovirus [2] were 5 µg/mL (≈ 12.8 µM) and 4 µg/mL (≈ 10.2 µM), respectively. For the same compound, in the test with HEL, the cytotoxic concentration (CC50) is over 50 µg/mL. In the test with HEL, this compound had an MCC of at least 100 µg/mL.

For `O=[N+]([O-])c1ccc([C@@H]2OC[C@H]3O[C@@H](c4ccccc4)[C@H](O)[C@@H](O)[C@@H]3O2)cc1`, the IC50 in the test on Cytomegalovirus [1] was 10 µg/mL (≈ 26.8 µM); in the test with Cytomegalovirus [2], 9.3 µg/mL (≈ 24.9 µM). The cytotoxic concentration (CC50) in the test on HEL was over 50 µg/mL. Further, the MCC in the test on HEL is 50 µg/mL.

In the case of `CO[C@H]1[C@H]2O[C@H](c3ccccc3)OC[C@H]2O[C@@H](c2ccccc2)[C@@H]1OC`, the IC50 in the test with Cytomegalovirus [1] and with Cytomegalovirus [2] was over 50 µg/mL in each case. In the test with HEL, this compound showed an MCC of over 400 µg/mL.

`C=CCO[C@@H]1[C@@H](OCC=C)[C@H](Cc2ccccc2)O[C@@H]2CO[C@@H](c3ccccc3)O[C@@H]12` displayed a half-inhibitory concentration (IC50) in the test with Cytomegalovirus [1] of 1.2 µg/mL (≈ 2.84 µM). In the test with HEL, this compound gave a CC50 of over 50 µg/mL and an MCC of 20 µg/mL. Further, in the test on Cytomegalovirus [2], the concentration for half-maximal inhibition (IC50) is 1 µg/mL (≈ 2.37 µM).

`CO[C@@H]1[C@@H](OC)[C@H](c2ccccc2)O[C@@H]2CO[C@@H](c3ccc(-c4ccccc4)cc3)O[C@@H]12` had a concentration for half-maximal inhibition (IC50) in the test on Cytomegalovirus [1] of 0.8 µg/mL (≈ 1.85 µM). For the same compound, in the test on HEL, the CC50 is over 50 µg/mL and the MCC was at least 16 µg/mL. Moreover, the midpoint of inhibition in the test on Cytomegalovirus [2], the IC50, lay at 0.6 µg/mL (≈ 1.39 µM).

The compound `CCO[C@@H]1[C@@H](OCC)[C@H](Cc2ccccc2)O[C@@H]2CO[C@@H](c3ccccc3)O[C@@H]12` yielded an IC50 with Cytomegalovirus [1] of 2.6 µg/mL (≈ 6.52 µM). In the test on HEL, this compound returned a CC50 of over 50 µg/mL and an MCC of over 120 µg/mL. In the test on Cytomegalovirus [2], the IC50 is 3 µg/mL (≈ 7.53 µM).

As to `CO[C@@H]1[C@@H](OC)[C@H](Cc2ccccc2)O[C@@H]2CO[C@@H](c3ccccc3)O[C@@H]12`, the IC50 in the test on Cytomegalovirus [1] came out at 20 µg/mL (≈ 54 µM). In the test on HEL, this compound returned a CC50 of over 50 µg/mL and an MCC of 20 µg/mL. In addition, the IC50 in the test with Cytomegalovirus [2] was 5 µg/mL (≈ 13.5 µM).

Take `CC(C)CO[C@@H]1[C@@H](OCC(C)C)[C@@H](c2ccccc2)O[C@@H]2CO[C@@H](c3ccccc3)O[C@@H]12`: the IC50 was found to be 2.6 µg/mL (≈ 5.9 µM) in the test on Cytomegalovirus [1] and 3.2 µg/mL (≈ 7.26 µM) with Cytomegalovirus [2]. The MCC with HEL amounted to 40 µg/mL.

On to `CO[C@H]1[C@@H]2O[C@H](c3ccccc3)OC[C@H]2O[C@@H](c2ccccc2)[C@H]1OC`, for which the concentration for half-maximal inhibition (IC50) in the test with Cytomegalovirus [1] and in the test with Cytomegalovirus [2] was over 50 µg/mL in each case. In addition, the MCC in the test on HEL was found to be 400 µg/mL.

With `C=CC[C@@H]1O[C@@H]2CO[C@@H](c3ccccc3)O[C@H]2[C@H](OC)[C@H]1OC`, the IC50 with Cytomegalovirus [1] and in the test on Cytomegalovirus [2] was over 50 µg/mL each time.

As to `C#CCO[C@@H]1[C@@H](OCC#C)[C@H](Cc2ccccc2)O[C@@H]2CO[C@@H](c3ccccc3)O[C@@H]12`, the 50% inhibitory concentration (IC50) with Cytomegalovirus [1] and in the test on Cytomegalovirus [2] was 0.5 µg/mL (≈ 1.19 µM) in each case. In the test with HEL, this compound registered an MCC of 40 µg/mL.

On to `O[C@@H]1[C@@H](O)[C@H](c2ccccc2)O[C@@H]2CO[C@@H](c3ccc4ccccc4c3)O[C@@H]12`, for which the results for the half-maximal inhibitory concentration (IC50) with Cytomegalovirus [1] and with Cytomegalovirus [2] were 1.3 µg/mL (≈ 3.44 µM) and 1.8 µg/mL (≈ 4.76 µM), respectively. In the test with HEL, this compound showed a cytotoxic concentration (CC50) of 21 µg/mL (≈ 55.5 µM). This compound displayed an MCC in the test on HEL of at least 400 µg/mL.

Regarding `CO[C@@H]1[C@@H](OC)[C@H](c2ccccc2)O[C@@H]2CO[C@@H](C3CCCCC3)O[C@@H]12`, the IC50 in the test with Cytomegalovirus [1] worked out at 3.2 µg/mL (≈ 8.83 µM); with Cytomegalovirus [2], 3.5 µg/mL (≈ 9.66 µM). Besides, in the test on HEL, the midpoint of cytotoxicity, the CC50, lay at 28 µg/mL (≈ 77.2 µM). The compound also showed an MCC with HEL of 20 µg/mL.

On to `CO[C@@H]1[C@@H](OC)[C@H](c2ccccc2)O[C@@H]2CO[C@@H](c3cccc(Cl)c3)O[C@@H]12`, for which the concentration for half-maximal inhibition (IC50) in the test on Cytomegalovirus [1] is 5 µg/mL (≈ 12.8 µM); in the test on Cytomegalovirus [2], 3.2 µg/mL (≈ 8.19 µM). Moreover, the MCC in the test on HEL is at least 40 µg/mL.

In the case of `O[C@@H]1[C@@H](O)[C@H](c2ccccc2)O[C@@H]2CO[C@@H](c3ccc(Cl)cc3)O[C@@H]12`, half-maximal inhibition with Cytomegalovirus [1] (IC50) was put at 14 µg/mL (≈ 38.6 µM). In the test on HEL, this compound gave a CC50 of over 50 µg/mL and an MCC of at least 100 µg/mL. This compound also displayed a 50% inhibitory concentration (IC50) in the test on Cytomegalovirus [2] of 10 µg/mL (≈ 27.6 µM).

As for `C#CCO[C@@H]1[C@@H](OCC#C)[C@H](c2ccccc2)O[C@@H]2CO[C@@H](c3ccccc3)O[C@@H]12`, the IC50 in the test on Cytomegalovirus [1] stood at 5 µg/mL (≈ 12.4 µM); in the test with Cytomegalovirus [2] it was 3 µg/mL (≈ 7.42 µM). Further, the MCC with HEL was determined as 40 µg/mL.

Consider `CO[C@@H]1[C@@H](OC)[C@H](c2ccccc2)O[C@@H]2CO[C@@H](c3ccccc3)O[C@@H]12`, for which the IC50 with Cytomegalovirus [1] worked out at 2 µg/mL (≈ 5.61 µM); in the test on Cytomegalovirus [2], 2.4 µg/mL (≈ 6.73 µM).

As for `CO[C@@H]1[C@@H](OC)[C@H](c2ccccc2)O[C@@H]2CO[C@@H](c3ccc4ccccc4c3)O[C@@H]12`, the IC50 in the test with Cytomegalovirus [1] came to 0.47 µg/mL (≈ 1.16 µM); in the test with Cytomegalovirus [2], 0.8 µg/mL (≈ 1.97 µM). This compound showed a CC50 in the test on HEL of over 50 µg/mL. In the test on HEL, this compound yielded an MCC of at least 16 µg/mL.

Take `O[C@@H]1[C@@H](O)[C@H](c2ccccc2)O[C@@H]2CO[C@@H](c3ccc(C(F)(F)F)cc3)O[C@@H]12`: the midpoint of inhibition in the test on Cytomegalovirus [1], the IC50, lay at 1.6 µg/mL (≈ 4.04 µM). Also, in the test on HEL, it took 35 µg/mL (≈ 88.3 µM) to reach half-maximal cytotoxicity (CC50) and the MCC was 400 µg/mL. The compound further yielded an IC50 in the test with Cytomegalovirus [2] of 1.6 µg/mL (≈ 4.04 µM).
